Key:
Format in all cases: functional
[1] = species on record: Mus musculus; assay: Sedative activity was determined by measuring the loss of the righting reflux induced by chlorprothixene in mice
Method in brief: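 Male albino DS mice (20-24 g), ten per group, given oral test drug (arabic gum suspension) combined with chlorprothixene 2 mg/kg ip; samples estimated 60 min after dosing.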

[2] = species on record: Mus musculus; assay: Antianxiety activity was determined by measuring the antagonism of foot shock induced fighting (taming) in mice
Method in brief: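 Male albino DS mice (20-24 g), oral dosing as arabic gum suspension. Paired mice under glass enclosure given foot shocks (5 Hz, 2 ms, DC 50 V); pairs with 15–20 fighting episodes in 3 min selected, five pairs per dose. Responses counted before and 60 min after dosing; ED50 = dose giving 50% inhibition, by regression analysis.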

[3] = species on record: Mus musculus; assay: Sedative activity was determined by measuring the inhibition of spontaneous motor activity
[4] = species on record: Mus musculus; assay: Sedative activity was determined by measuring the loss of the righting reflux induced by thiopental sodium in mice
Method in brief: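 Male albino DS mice (20-24 g), ten per group, pretreated orally (arabic gum suspension), then given thiopental sodium 35 mg/kg iv. ED50 = dose producing 50% increase in duration of anesthesia, by regression analysis.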

[5] = species on record: Mus musculus; assay: Muscle relaxation was determined by using rotatory drum (rotarod) in mice, activity is expressed as ED50 values
Method in brief: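 Male albino DS mice (20-24 g), groups of five, oral dosing in aqueous arabic gum. At 60 min placed on a 3 cm wooden rod turning at 5 rpm; animals falling off within 2 min counted. ED50 estimated by up and down method.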

[6] = species on record: Mus musculus; assay: Anticonvulsant activity was determined as the degree of protection against convulsions induced by pentylenetetrazole in mice
Method in brief: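 Male albino DS mice (20-24 g), ten per group, dosed orally as arabic gum suspension. Challenged 60 min later with pentylenetetrazole 125 mg/kg sc; protection from convulsion and death scored over 2 h observation. ED50 (dose protecting 50%) estimated by probit method; 95% confidence limits given.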

## Cc1nnc(CNC(=O)CN)n1-c1ccc(Cl)cc1C(=O)c1ccccc1
[1]
  ED50: 0.94 mg/kg
[2]
  ED50: 3.02 mg/kg
[3]
  ED50: 4.25 mg/kg
[4]
  ED50: 0.72 mg/kg
[5]
  ED50: 3.94 mg/kg
[6]
  ED50: 0.38 mg/kg

## Cc1nnc(CNC(=O)CN)n1-c1ccc(Cl)cc1C(=O)c1ccccc1F
[1]
  ED50: 0.16 mg/kg
[2]
  ED50: 0.28 mg/kg
[3]
  ED50: 1.52 mg/kg
[4]
  ED50: 0.25 mg/kg
[5]
  ED50: 1.84 mg/kg
[6]
  ED50: 0.09 mg/kg

## NCC(=O)NCc1nncn1-c1ccc(Cl)cc1C(=O)c1ccccc1
[1]
  ED50: 1.66 mg/kg
[2]
  ED50: 5.71 mg/kg
[3]
  ED50: 31.7 mg/kg
[4]
  ED50: 1.97 mg/kg
[5]
  ED50: 11.8 mg/kg
[6]
  ED50: 1.37 mg/kg

## Cc1nnc(CNC(=O)CN)n1-c1ccc(Cl)cc1C(=O)c1ccccc1Cl
[1]
  ED50: 0.62 mg/kg
[2]
  ED50: 0.58 mg/kg
[3]
  ED50: 0.31 mg/kg
[4]
  ED50: 0.27 mg/kg
[5]
  ED50: 2.09 mg/kg
[6]
  ED50: 0.26 mg/kg

## Cc1nnc(CNC(=O)C(N)Cc2ccccc2)n1-c1ccc(Cl)cc1C(=O)c1ccccc1Cl (stereo not drawn)
[1]
  ED50: 0.23 mg/kg
[2]
  ED50: 0.55 mg/kg
[3]
  ED50: 0.38 mg/kg
[4]
  ED50: 1.52 mg/kg
[5]
  ED50: 1.83 mg/kg
[6]
  ED50: 0.31 mg/kg

## NCC(=O)NCc1nnc(C2CC2)n1-c1ccc(Cl)cc1C(=O)c1ccccc1Cl
[1]
  ED50: 0.49 mg/kg
[2]
  ED50: 2.34 mg/kg
[3]
  ED50: 1.5 mg/kg
[4]
  ED50: 4.94 mg/kg
[5]
  ED50: 18.7 mg/kg
[6]
  ED50: 0.88 mg/kg

## CN(C(=O)CNC(=O)CN)c1ccc(Cl)cc1C(=O)c1ccccc1
[2]
  ED50: 10.9 mg/kg
[3]
  ED50: 15.2 mg/kg
[4]
  ED50: 5.2 mg/kg
[5]
  ED50: 29.3 mg/kg
[6]
  ED50: 2.16 mg/kg

## Cc1nnc2n1-c1ccc(Cl)cc1C(c1ccccc1)=NC2 [ALPRAZOLAM]
[1]
  ED50: 0.25 mg/kg
[2]
  ED50: 1.09 mg/kg
[3]
  ED50: 0.94 mg/kg
[4]
  ED50: 0.36 mg/kg
[5]
  ED50: 2.22 mg/kg
[6]
  ED50: 0.22 mg/kg

## Clc1ccc2c(c1)C(c1ccccc1)=NCc1nncn1-2 [ESTAZOLAM]
[1]
  ED50: 6.22 mg/kg
[2]
  ED50: 2.62 mg/kg
[3]
  ED50: 3.09 mg/kg
[4]
  ED50: 2.32 mg/kg
[5]
  ED50: 5.44 mg/kg
[6]
  ED50: 0.52 mg/kg

## CN(C(=O)CNC(=O)CN)c1ccc(Cl)cc1C(=O)c1ccccc1Cl [LORZAFONE ANHYDROUS]
[1]
  ED50: 2.59 mg/kg
[2]
  ED50: 3.2 mg/kg
[3]
  ED50: 1.4 mg/kg
[4]
  ED50: 0.8 mg/kg
[6]
  ED50: 0.56 mg/kg

## Cc1nnc2n1-c1ccc(Cl)cc1C(c1ccccc1Cl)=NC2 [TRIAZOLAM]
[2]
  ED50: 0.4 mg/kg
[3]
  ED50: 0.054 mg/kg
[4]
  ED50: 0.18 mg/kg
[5]
  ED50: 0.83 mg/kg
[6]
  ED50: 0.039 mg/kg

From ChEMBL document CHEMBL1121989, “Amino acid amide derivatives of 2-[3-(aminomethyl)-4H-1,2,4-triazol-4-yl]benzophenones, a novel class of annelated peptidoaminobenzophenones” (1982)
